Compounds with a hit are over-represented: about 2.3% of the library has one in this group of screens.
TRPC4 PAM = positive allosteric modulators of TRPC4, primary screen, cell-based, mouse TRPC4beta, HEK293 mu-opioid, Fluo-4 calcium. Short transient receptor potential channel 4 (Mus musculus), Q9QUQ5. DAMGO EC20, Fluo-4 Ca2+ flux; active compounds read high. B-score at 10 µM. hit rate 0.42% among 310,000. AID 2227, 2009;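 active = B-score of calcium response area above 5 SD of library B-scores, with initial fluorescence ratio within 5 SD of library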;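 also: B-score of integrated fluorescence ratio over time as area under calcium response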
TRPC4 agonist = activators of mouse TRPC4 channel, primary screen, Fluo4 calcium, HEK293 TRPC4beta/mu-opioid cells; Short transient receptor potential channel 4 (Mus musculus), Q9QUQ5; hit rate 0.49% among 310,000; AID 2237, 2010; Fluo4 calcium fluorescence; active compounds read high; B-score at 10 µM;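 active = B-score above 5 SD of library B-scores, and initial fluorescence ratio not above library mean plus 5 SD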;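 also: positive B-score marks a calcium rise read as TRPC4 activation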
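Assay system – TRPC4beta and mu-opioid receptor HEK293 stable cells · Measured by – Fluo4 fluorescence, kinetic · Schedule – dye loading 45 min room temperature, 110 s kinetic read · Read-out – B-scored integrated calcium fluorescence ratio · Controls – buffer and maximal DAMGO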
TRPC6 inh = mouse TRPC6 channel inhibitors, primary screen, cell-based, HEK293, membrane potential dye; Short transient receptor potential channel 6 (Mus musculus), Q61143; ACh-evoked depolarization; active compounds read low; B-score at 10 µM; hit rate 1.1% among 310,000; AID 2553, 2010;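 active = B-score under library mean minus 3 SD, initial fluorescence not abnormally high, positive integrated signal ratio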;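 also: B-score derived from integrated fluorescence ratio over the kinetic read; more negative B-score means stronger inhibition of depolarization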
Target sequence (Q61143 whole entry, looked up): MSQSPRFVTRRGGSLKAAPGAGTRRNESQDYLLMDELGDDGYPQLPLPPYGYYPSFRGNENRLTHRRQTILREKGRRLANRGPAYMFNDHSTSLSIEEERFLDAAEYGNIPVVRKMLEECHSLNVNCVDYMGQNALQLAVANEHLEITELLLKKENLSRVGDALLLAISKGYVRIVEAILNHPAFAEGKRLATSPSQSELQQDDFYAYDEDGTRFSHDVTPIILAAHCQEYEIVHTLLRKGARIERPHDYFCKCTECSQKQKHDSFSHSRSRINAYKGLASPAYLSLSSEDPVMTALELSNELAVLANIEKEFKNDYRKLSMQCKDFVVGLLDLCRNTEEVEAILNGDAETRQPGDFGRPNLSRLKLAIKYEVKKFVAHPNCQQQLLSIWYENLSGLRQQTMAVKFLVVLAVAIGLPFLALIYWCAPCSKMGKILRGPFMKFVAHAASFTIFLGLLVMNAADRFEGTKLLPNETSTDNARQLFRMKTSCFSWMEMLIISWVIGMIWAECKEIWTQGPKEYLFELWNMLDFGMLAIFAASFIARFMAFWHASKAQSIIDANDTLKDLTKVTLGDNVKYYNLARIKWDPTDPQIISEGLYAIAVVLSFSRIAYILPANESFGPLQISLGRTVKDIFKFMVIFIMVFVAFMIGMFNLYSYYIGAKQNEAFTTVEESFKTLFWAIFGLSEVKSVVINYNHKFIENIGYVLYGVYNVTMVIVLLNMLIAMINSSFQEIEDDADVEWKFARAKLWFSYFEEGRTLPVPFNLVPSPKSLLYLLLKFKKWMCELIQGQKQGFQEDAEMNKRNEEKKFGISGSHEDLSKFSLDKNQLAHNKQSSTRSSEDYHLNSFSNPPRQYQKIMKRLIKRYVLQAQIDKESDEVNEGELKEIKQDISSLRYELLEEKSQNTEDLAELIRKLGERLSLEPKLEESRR
TRPC4 inh = inhibitors of mouse TRPC4 channel, primary screen, Fluo4 calcium, HEK293 TRPC4beta/mu-opioid cells. Short transient receptor potential channel 4 (Mus musculus), Q9QUQ5. DAMGO-evoked Fluo4 calcium flux; active compounds read low. B-score at 10 µM. hit rate 0.39% among 300,000. AID 2247, 2010;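 active = B-score over 3 SD under the library average, no early fluorescence shift, positive overall ratio signal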
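Signal: kinetic Fluo4 fluorescence imaging of calcium influx. Material: stable TRPC4beta/mu-opioid receptor HEK293 cells. Probe or stimulus: DAMGO in two steps, submaximal then maximal.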
TRPC6 act = mouse TRPC6 channel activators, primary screen, cell-based, HEK293, membrane potential dye. Short transient receptor potential channel 6 (Mus musculus), Q61143. HEK293-TRPC6 membrane potential dye fluorescence; active compounds read high. B-score at 10 µM. hit rate 0.13% among 310,000. AID 2550, 2010;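 active = B-score of the integrated fluorescence ratio above library mean plus 3 SD, and starting fluorescence ratio within library mean plus 5 SD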;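 also: higher score means more depolarization so channel activation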
HEK293 TRPC6 ctr = parental HEK293 membrane potential modulation, confirmation, counter-screen for TRPC6 modulator project, cell-based. hit rate 51% among 2,400. membrane potential dye fluorescence. shares compounds with TRPC6 inh. membrane potential signal change, % at 10 µM. AID 488924, 2010;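 active = membrane potential signal moves up or down beyond 5 SD from buffer-only wells, on both duplicate plates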
HEK293 MPD ctr 2 = parental HEK293 nonspecific activity of TRPC6 modulators, second screen | AID 488926 | inhibition, % at 10 µM | membrane potential dye fluorescence; after compound, maximal acetylcholine stimulation | hit rate 14% among 2,400 | shares compounds with TRPC6 inh;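 active = membrane potential signal drops by more than 5 SD from the mean control signal, in both duplicate plates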;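 also: plate controls were acetylcholine ECmax control wells for no effect and buffer only wells for full effect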
TRPC4 ctr mod = TRPC4 modulation by TRPC6 hit compounds, confirmation, selectivity assay for TRPC6 modulator project, cell-based, HEK293 TRPC4/mu-opioid, membrane potential dye, mouse. membrane potential fluorescence. percent change from control (negative = decrease, positive = increase), % at 10 µM. hit rate 69% among 2,400. shares compounds with TRPC6 inh;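 active = membrane potential signal moved up or down beyond 5 SD of buffer control wells, in both duplicate plates, actives on both sides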;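 also: plate controls were assay buffer wells for no effect and DAMGO maximal-effect wells for full effect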
TRPC4 ctr inh 2 = second selectivity test of TRPC6 modulators against mouse TRPC4. shares compounds with TRPC6 inh. HEK293 TRPC4/mu-opioid, membrane potential dye fluorescence; stimulated with maximal-effect DAMGO. inhibition, % at 10 µM. hit rate 55% among 2,400;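 active = drop in membrane potential signal beyond 5 SD of the control wells in both duplicate plates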;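 also: TRPC4 counter screen for TRPC6 hits run under conditions tuned for TRPC6 not TRPC4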
TRPC6 inh conf = mouse TRPC6 channel inhibitors, confirmation, HEK293 cells, membrane potential dye, duplicate; shares compounds with TRPC6 inh; ACh-evoked depolarization; inhibition, % at 10 µM; hit rate 43% among 3,300; AID 488960, 2010;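 active = fluorescence ratio falls more than 5 SD below the full-stimulation control mean, in both duplicate runs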;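 also: integrated fluorescence ratio of peak minus minimum over baseline after agonist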
TRPC6 act confirm = mouse TRPC6 channel activators, confirmation, HEK293 cells, membrane potential dye, duplicate; shares compounds with TRPC6 inh; activation, % at 10 µM; hit rate 11% among 2,800; AID 488961, 2010; HEK293-TRPC6 membrane potential dye fluorescence, FDSS;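 active = ratio signal rise beyond 5 SD above unstimulated control wells' mean, seen in both duplicate runs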;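 also: plate controls were buffer EC0 wells for no effect and acetylcholine ECmax response for full effect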
The depositor's hits bear a star; i = inactive; · = not tested or not shown.

SMILES | TRPC4 PAM | TRPC4 agonist | TRPC6 inh | TRPC4 inh | TRPC6 act | HEK293 TRPC6 ctr | HEK293 MPD ctr 2 | TRPC4 ctr mod | TRPC4 ctr inh 2 | TRPC6 inh conf | TRPC6 act confirm
Cc1ccc(C)c(CS(=O)(=O)c2cn(CC(=O)N3CCC(C)CC3)c3ccccc23)c1 | i | i | i | i | i | · | · | · | · | · | ·
O=C1NC(=Nc2ccccc2Cl)S/C1=C\c1cccc([N+](=O)[O-])c1O | i | i | -6* | i | i | i | i | -12%* | 65%* | i | i
CCCCSc1nc2sc3c(c2c(=O)n1-c1ccccc1)CCN(C)C3 | i | i | i | i | i | · | · | · | · | · | ·
COc1ccc(/C=C/c2onc(C)c2S(=O)(=O)N2CCC(C(=O)N3CCCCCC3)CC2)cc1 | i | i | i | i | i | · | · | · | · | · | ·
CN(C)CCCN(C(=O)c1ccc2c(c1)OCCO2)c1nc2cc3c(cc2s1)OCO3 | i | i | -5.7* | i | i | i | i | -18%* | 80%* | 78%* | i
COc1ccc(C)cc1NC(=O)CCNS(=O)(=O)c1cccc(C(F)(F)F)c1 | i | i | i | i | i | · | · | · | · | · | ·
Cn1c(-c2ccc(F)cc2)cnc1NCc1cc2c(cc1[N+](=O)[O-])OCO2 | i | i | -6.2* | i | i | i | i | -16%* | 76%* | 72%* | i
O=C(NCCSc1ncc(-c2ccc(F)cc2)[nH]1)c1ccc2c(c1)OCO2 | i | i | -5.8* | i | i | i | i | i | i | i | i
Cc1c(Cc2ccccc2)c(NCCN(C)C)n2c(nc3ccccc32)c1C#N | i | i | -6* | i | i | i | i | i | 54%* | i | i
